Source: ChEMBL document CHEMBL2034978, “Synthesis and evaluation of curcumin-related compounds for anticancer activity” (Eur J Med Chem, 2012)
Active and inactive are the calls of the source. The calls are words filed in the database; no cut-off is given here.

Assays:
PANC-1 [1] = assay: Cytotoxicity against human PANC1 cells after 72 hrs by MTT assay; assay type: functional, cell-based; conditions: PANC-1, 72 h
Procedure, shortened: (§1)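 Seeded at 0.2 × 10⁵ cells/ml, grown 24 h, then exposed 72 h to a range of concentrations (upper limit 30). MTT read-out: formazan dissolved in DMSO, absorbance at 540 nm, growth expressed as percent of DMSO-treated cells.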

PC-3 [2] = assay: Ratio of curcumin IC50 to compound IC50 for human PC3 cells; assay type: functional
Procedure, shortened: (§2)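 Curcumin served as positive control in each incubation, with its growth-inhibition data averaged across experiments.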

HT-29 [3] = assay: Cytotoxicity against human HT-29 cells after 72 hrs by MTT assay; assay type: functional, cell-based; conditions: HT-29, 72 h; procedure, shortened: as §1
PC-3 [4] = assay: Cytotoxicity against human PC3 cells after 72 hrs by MTT assay; assay type: functional, cell-based; conditions: PC-3, 72 h; procedure, shortened: as §1
PC-3 [5] = assay: Induction of apoptosis in human PC3 cells at <1 uM after 96 hrs by morphology analysis; assay type: functional, cell-based
PANC-1 [6] = assay: Ratio of curcumin IC50 to compound IC50 for human PANC1 cells; assay type: functional; procedure, shortened: as §2
HT-29 [7] = assay: Ratio of curcumin IC50 to compound IC50 for human HT-29 cells; assay type: functional; procedure, shortened: as §2
[8] = molecular target: Mitogen-activated protein kinase; ERK1/ERK2 (Homo sapiens) (UniProt P27361+P28482); assay: Inhibition of ERK1/2 phosphorylation in human PC3 cells at 0.5 uM after 24 hrs by Western blotting relative to beta-actin; assay type: cell-based; conditions: PC-3
Mitogen-activated protein kinase; ERK1/ERK2 (Homo sapiens), sequence (P27361 whole entry, looked up): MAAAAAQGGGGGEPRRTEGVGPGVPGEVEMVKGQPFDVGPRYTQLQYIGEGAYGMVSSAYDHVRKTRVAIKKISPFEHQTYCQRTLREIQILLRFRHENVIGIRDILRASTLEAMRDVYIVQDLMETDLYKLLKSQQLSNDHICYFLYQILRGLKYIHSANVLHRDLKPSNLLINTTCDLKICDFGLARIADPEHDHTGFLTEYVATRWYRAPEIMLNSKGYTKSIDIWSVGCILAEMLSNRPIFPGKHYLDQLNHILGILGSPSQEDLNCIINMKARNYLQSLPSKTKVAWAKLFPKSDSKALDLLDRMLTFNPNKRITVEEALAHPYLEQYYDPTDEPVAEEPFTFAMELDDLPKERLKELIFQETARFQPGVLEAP
Mitogen-activated protein kinase; ERK1/ERK2 (Homo sapiens), sequence (P28482 whole entry, looked up): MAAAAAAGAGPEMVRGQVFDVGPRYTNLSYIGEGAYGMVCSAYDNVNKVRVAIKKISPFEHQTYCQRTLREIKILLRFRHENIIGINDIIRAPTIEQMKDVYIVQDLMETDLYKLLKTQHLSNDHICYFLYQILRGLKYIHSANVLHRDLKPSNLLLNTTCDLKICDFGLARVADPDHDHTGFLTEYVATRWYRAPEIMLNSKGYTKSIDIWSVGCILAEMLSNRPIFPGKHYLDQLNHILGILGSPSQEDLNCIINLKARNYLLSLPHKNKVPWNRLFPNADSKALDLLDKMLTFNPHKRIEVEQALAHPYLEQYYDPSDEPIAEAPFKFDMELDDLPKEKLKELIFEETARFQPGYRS
Procedure, shortened: (§3)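 PC-3 cells were seeded at 1 × 10⁵ cells/ml in 100 mm dishes, grown 24 h, then treated 24 h. Cells were lysed in Tris-HCl pH 7.4 buffer containing NaF, pyrophosphate, orthovanadate and Triton X-100, and lysates cleared at 12,000×g. Blots on PVDF were probed with anti-phospho-Akt or anti-phospho-Erk1/2, detected by ECL, quantified by optical density and normalized to β-actin.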

PC-3 [9] = assay: Inhibition of Akt phosphorylation in human PC3 cells at 0.5 uM after 24 hrs by Western blotting relative to beta-actin; assay type: cell-based; procedure, shortened: as §3

In the case of `COc1cc(/C=C2\COC/C(=C\c3cc(OC)c(OC)c(OC)c3)C2=O)cc(OC)c1OC`, the IC50 (PANC-1 [1]) is reported as 520 nM, the “Ratio IC50” value (PC-3 [2]) is reported as 72 and the IC50 (HT-29 [3]) is reported as 160 nM. The IC50 (PC-3 [4]) was 270 nM, the Activity (PC-3 [5]) was “Active” and the “Ratio IC50” value (PANC-1 [6]) was 46. The “Ratio IC50” value (HT-29 [7]) was 117, the inhibition [8] was “Active” and the inhibition (PC-3 [9]) was “Active”.
